# Experimental data of several laboratories.
# Lines come from different studies, so protocols differ.
# Target: Dual specificity protein kinase CLK3 (CLK3, Homo sapiens, UniProt P49761)
Structure (SMILES),assay,setting,quantity,result
CCCS(=O)(=O)Nc1ccc(F)c(C(=O)c2c[nH]c3ncc(-c4ccc(Cl)cc4)cc23)c1F,"enzyme activity, inhibitor",1 µM,inhibition,< 10%
CN1CC(Oc2cnc(C#N)cc2-c2ccn3nc(NC(=O)C4CC4)cc3c2)C1,"enzyme activity, inhibitor",1 µM,inhibition,-5%
COc1cc2c(Nc3ccc(Br)cc3F)ncnc2cc1OCC1CCN(C)CC1,cell-free assay,0.5 µM,remaining signal,100%
CC(=O)C1=C(C)N(c2cccc(C(F)(F)F)c2)C(=O)N[C@@H]1c1ccc(C#N)nc1,"cell-free assay, competition with immobilised ligand",1 µM,remaining binding,100%
N#CCCc1ccc2c(c1)-c1[nH]c3ccc([N+](=O)[O-])cc3c1CC(=O)N2,cell-free assay,0.5 µM,remaining signal,108%
Cc1cc(NC(=O)c2cccc3cc(-c4cccc5[nH]nc(N)c45)ccc23)ccc1F,"enzyme activity, inhibitor",0.1 µM,activity vs control,97%
Cn1c2c(c3ccc(Cl)c(Cl)c31)C(C#N)C1(CCOCC1)NC2=O (stereo not shown),"thermal stability, DSF",10 µM,ΔTm,0.1 °C
COc1ccc2c(O[C@@H]3C[C@H]4C(=O)N[C@]5(C(=O)O)CC5/C=C\CCCCC[C@H](NC(=O)OC5CCCC5)C(=O)N4C3)cc(-c3csc(NC(=O)C(C)C)n3)nc2c1C (stereo partly shown),"cell-free assay, competition with immobilised ligand",1 µM,remaining binding,100%
CCN(CC)CCNC(=O)c1c(C)[nH]c(/C=C2\C(=O)Nc3ccc(F)cc32)c1C,"enzyme activity, inhibitor",10 µM,inhibition,23%
Cn1c2c(c3ccc(Cl)c(Cl)c31)C(C#N)C1(CCCC1)NC2=O (stereo not shown),"thermal stability, DSF",10 µM,ΔTm,0.3 °C
Cc1ccc(Nc2nccc(N(C)c3ccc4c(C)n(C)nc4c3)n2)cc1S(N)(=O)=O,"enzyme activity, inhibitor",0.3 µM,inhibition,2%
Cc1ccc(C(=O)Nc2ccc(CN3CCN(C)CC3)c(C(F)(F)F)c2)cc1C#Cc1cnc2cccnn12,"enzyme activity, inhibitor",23.5 nM,remaining activity,77%
O=C1NC(=O)c2cc(Nc3ccc(F)cc3)c(Nc3ccc(F)cc3)cc21,cell-free assay,0.5 µM,remaining signal,93.7%
CNC(=O)c1cc(Oc2ccc(NC(=O)Nc3ccc(Cl)c(C(F)(F)F)c3)cc2)ccn1,"enzyme activity, inhibitor",0.3 µM,inhibition,-1%
COc1cc2ncnc(Nc3ccc(Oc4ccccc4)cc3C)c2cc1OC,"enzyme activity, inhibitor",1 µM,inhibition,5%
CN1CCN(c2cnc3c(C4CCN(C(=O)c5ccc(OC(F)(F)F)cc5N)CC4)ncnc3c2)CC1,"cell-free assay, competition with immobilised ligand",1 µM,remaining binding,100%
Cc1ccc(NC(=O)c2ccc(C)c(C(F)(F)F)c2)cc1C#Cc1nn(C2CCC(O)CC2)c2ncnc(N)c12 (stereo not shown),cell-free assay,10 µM,remaining signal,83%
CN(C)C(=O)Cn1cc(-c2nc([C@@](C)(c3ccc(-c4cnc(N)nc4)cc3)C3CC3)no2)cn1,"cell-free assay, competition with immobilised ligand",1 µM,remaining binding,100%
Cc1sc(C(=O)NC2COC2)cc1-n1cc(NC(=O)Nc2c(F)cccc2Cl)cn1,"enzyme activity, inhibitor",10 µM,remaining activity,99.6%
CCOc1cc(-c2nncn2C)ccc1Nc1ncc2cc(C)nc(NCC(C)(C)C)c2n1,"enzyme activity, inhibitor, FRET",1 µM,inhibition,< 15%
CCC1(CC)NC(=O)c2c(c3ccc(Cl)c(Cl)c3n2C)C1C#N (stereo not shown),"thermal stability, DSF",10 µM,ΔTm,0.3 °C
O=C(O)[C@@H]1[C@@H](Cn2nnc3ccccc3c2=O)CC[C@H]1C(=O)c1ccc(OCCC2CCOCC2)cc1,"cell-free assay, competition with immobilised ligand",1 µM,remaining binding,91%
O=C1Nc2ccc(Cl)cc2C1=Cc1cc(Cl)c(O)c(Cl)c1,cell-free assay,0.5 µM,remaining signal,90.9%
CCN(CC)c1ccc(C2=NNC(=O)CC2C)cc1[N+](=O)[O-] (stereo not shown),"enzyme activity, inhibitor",10 µM,remaining activity,85%
O=C(N[C@H]1CCCCC/C=C\C2C[C@@]2(C(=O)O)NC(=O)[C@@H]2C[C@@H](Oc3ccncc3)CN2C1=O)OC1CCCC1 (stereo partly shown),"binding, competition with immobilised ligand",1 µM,remaining binding,93%
Clc1ccc(Nc2nnc(Cc3ccncc3)c3ccccc23)cc1,cell-free assay,0.5 µM,remaining signal,105%
CCS(=O)(=O)c1cc2cc(C[C@](O)(CC(C)(C)c3ccc(F)cc3C(N)=O)C(F)(F)F)[nH]c2cn1,"cell-free assay, competition with immobilised ligand",1 µM,remaining binding,100%
Cn1c2c(c3ccc(Cl)c(Cl)c31)C(C#N)C1(CCCCC1)NC2=O (racemic),"thermal stability, DSF",10 µM,ΔTm,0.4 °C
CO[C@@H](C)c1c(Nc2ccc([C@H](N(C)C(=O)C3CCS(=O)(=O)CC3)C(F)(F)F)cc2)cnc2cc(Cl)nn12,"cell-free assay, competition with immobilised ligand",1 µM,remaining binding,87%
CC(C)(C)c1nc(-c2cccc(NS(=O)(=O)c3c(F)cccc3F)c2F)c(-c2ccnc(N)n2)s1,"enzyme activity, inhibitor, radiometric",1 µM,remaining activity,74%
Cn1c2c(Cl)c(Cl)ccc2c2cc[nH]c(=O)c21,"thermal stability, DSF",10 µM,ΔTm,1.5 °C
